In ChEMBL document CHEMBL4373712, “Bioactivatable Pseudotripeptidization of Cyclic Dipeptides To Increase the Affinity toward Oligopeptide Transporter 1 for Enhanced Oral Absorption: An Application to Cyclo(l-Hyp-l-Ser) (JBP485)” (J Med Chem, 2019):
Where a SMILES comes first, the peptide text is derived from it. [ ]: non-standard residue; d: D form. Hyp = O=C(O)[C@@H]1C[C@@H](O)CN1

What was measured:
[1] = molecular target: T1, Solute carrier family 15 member 1 (Rattus norvegicus, UniProt P51574); test: Ratio of compound effect for substrate activity at PEPT1 in Sprague-Dawley rat jejunum assessed as effective permeability in absence of non-metabolized PEPT1 substrate Gly-Sar to compound effect for substrate activity at PEPT1 in Sprague-Dawley rat jejunum assessed as effective permeability in presence of non-metabolized PEPT1 substrate Gly-Sar; type: ADME
T1 sequence (P51574 whole entry): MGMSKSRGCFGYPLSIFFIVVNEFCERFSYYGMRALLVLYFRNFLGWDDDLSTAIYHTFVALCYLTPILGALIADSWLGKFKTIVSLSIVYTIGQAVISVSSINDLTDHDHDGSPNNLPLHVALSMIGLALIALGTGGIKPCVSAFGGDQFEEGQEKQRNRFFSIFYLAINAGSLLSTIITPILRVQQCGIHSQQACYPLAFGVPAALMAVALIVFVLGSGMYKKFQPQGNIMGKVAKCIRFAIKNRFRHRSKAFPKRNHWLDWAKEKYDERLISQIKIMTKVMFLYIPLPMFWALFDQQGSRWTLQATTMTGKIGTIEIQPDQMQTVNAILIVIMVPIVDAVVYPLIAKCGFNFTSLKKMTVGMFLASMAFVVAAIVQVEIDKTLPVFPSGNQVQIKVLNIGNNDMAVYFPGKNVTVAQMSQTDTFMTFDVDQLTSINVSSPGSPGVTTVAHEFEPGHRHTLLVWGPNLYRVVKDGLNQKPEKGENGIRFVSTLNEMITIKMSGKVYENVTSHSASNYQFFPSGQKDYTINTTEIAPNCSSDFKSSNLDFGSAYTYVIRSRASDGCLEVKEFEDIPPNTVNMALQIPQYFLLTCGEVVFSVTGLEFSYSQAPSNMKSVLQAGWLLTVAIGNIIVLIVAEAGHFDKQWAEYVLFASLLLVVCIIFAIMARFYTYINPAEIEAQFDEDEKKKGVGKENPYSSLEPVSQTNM

[2] = molecular target: T2, Solute carrier family 15 member 1 (Homo sapiens, UniProt P46059); test: Substrate activity at PEPT1 in human Caco2 cells assessed as protein-mediated drug uptake at 0.5 mM measured after 10 mins in pH 7.4 HBSS buffer by UPLC-MS/MS analysis; type: ADME, cell-based; settings: caco-2, pH 7.4, 10 min, 500 µM
T2 sequence (P46059 whole entry): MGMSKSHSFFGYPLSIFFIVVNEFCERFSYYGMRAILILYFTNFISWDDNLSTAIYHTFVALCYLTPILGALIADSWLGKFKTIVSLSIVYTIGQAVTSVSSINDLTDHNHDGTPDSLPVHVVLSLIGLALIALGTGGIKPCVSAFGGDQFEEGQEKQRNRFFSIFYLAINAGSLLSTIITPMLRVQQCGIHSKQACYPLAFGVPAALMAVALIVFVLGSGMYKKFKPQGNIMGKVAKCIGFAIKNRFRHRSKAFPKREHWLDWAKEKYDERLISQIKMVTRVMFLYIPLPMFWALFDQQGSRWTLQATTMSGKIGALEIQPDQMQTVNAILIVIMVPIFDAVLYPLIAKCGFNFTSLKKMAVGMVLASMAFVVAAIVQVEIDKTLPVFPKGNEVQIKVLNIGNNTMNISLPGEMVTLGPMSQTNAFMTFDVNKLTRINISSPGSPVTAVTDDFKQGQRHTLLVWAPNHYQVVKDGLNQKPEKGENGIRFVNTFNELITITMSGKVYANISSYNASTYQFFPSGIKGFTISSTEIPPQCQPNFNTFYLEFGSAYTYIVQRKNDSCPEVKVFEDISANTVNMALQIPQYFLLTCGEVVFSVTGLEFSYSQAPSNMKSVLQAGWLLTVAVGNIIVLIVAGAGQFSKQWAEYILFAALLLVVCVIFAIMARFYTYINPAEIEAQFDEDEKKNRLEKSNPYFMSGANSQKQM
In short: (§1)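 Caco-2 cells incubated 10 min with 0.5 mM compound in HBSS at pH 6.0 or pH 7.4, washed three times in ice-cold PBS pH 7.4, homogenised. Protein by DC assay; drug by UPLC-MS/MS; n=3.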

[3] = molecular target: T2, Solute carrier family 15 member 1; test: Substrate activity at PEPT1 in human Caco2 cells assessed as inhibition of Gly-Sar uptake measured after 10 mins by UPLC-MS/MS analysis; type: cell-based
In short: (§2)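 Caco-2 cells with 0.5 mM Gly-Sar probe substrate and competitor at 0.5–50 mM. IC50 by nonlinear fitting; n=3.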

[4] = molecular target: T2, Solute carrier family 15 member 1; test: Substrate activity at PEPT1 in human Caco2 cells assessed as inhibition of Gly-Sar uptake by LC-MS/MS analysis; type: cell-based; in short: as §2
[5] = molecular target: T1, Solute carrier family 15 member 1; test: Substrate activity at PEPT1 in Sprague-Dawley rat jejunum assessed as effective permeability at 5 mM measured after 15 to 120 mins by HPLC analysis; type: ADME, tissue-based; settings: 5000 µM
In short: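 In situ single-pass jejunal perfusion in fasted (12 h) male SD rats anaesthetised with urethane 1.5 g/kg i.p. About 10 cm of jejunum was perfused at 0.2 mL/min with pH 6.0 HEPES buffer containing 5 mM compound. Outflow was collected 15–120 min after steady state and assayed by HPLC. Peff was calculated from outlet/inlet concentration and volume ratios and segment radius and length.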

[6] = molecular target: T2, Solute carrier family 15 member 1; test: Substrate activity at PEPT1 in human Caco2 cells assessed as protein-mediated drug uptake at 0.5 mM measured after 10 mins in pH 6 HBSS buffer by UPLC-MS/MS analysis; type: ADME, cell-based; settings: caco-2, pH 6, 10 min, 500 µM; in short: as §1
[7] = Oral bioavailability in rat; type: ADME, organism-based; settings: in vivo

With `O=C(O)[C@H](CO)NC(=O)[C@@H]1C[C@@H](O)CN1` (H-[Hyp]-Ser-OH) the Ratio [1] was 7.3, the Drug uptake [2] was “Not Active” and the IC50 [3] was 1.76 mM. The Ki [4] was 2.5 mM, the Peff [5] was “Permeable” and the Drug uptake [6] was “Active”. For the same compound, the bioavailability [7] was ≤ 100%.
